Screening data (PubChem)
ROMK mod = human ROMK K+ channel modulation, primary screen; Tet-inducible ROMK, thallium flux fluorescence; actives lie on both sides; B-score at 10 µM; 130,000 tested, 2% active;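 active means signal ratio slope over the read window, or its plate-corrected B-score, at least 3 SD from the plate mean, either direction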;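 further: B-score of the F/F0 ratio slope over 7 to 12 s after thallium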
Diaphorase act = activates diaphorase or chemically reduces, flagging diaphorase assay artifacts; Diaphorase/resazurin coupled assay, resorufin fluorescence, 16 min; stronger effect = higher value; 1 = vehicle wells, 0 = NADH-free wells; activation factor at 20 µM; 190,000 tested, 0.005% active;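 active means diaphorase activity raised at least twofold by the compound at 20 µM; inactive means activation factor below 2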
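Material: Purified diaphorase enzyme from Clostridium kluyveri | Buffer or medium: 50 mM HEPES pH 7.4 with 4.542 mM MgCl2, 0.005% Tween 20 | Times: 16 min enzyme reaction, ambient temperature | Signal: Red resorufin fluorescence at 544/590 nm excitation/emission | Measure: Increased resorufin signal from activators or reducing compounds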
Cl transport mod = modulators of human KCC2 chloride dependent transport; Q9H2X9; KCC2 cells, thallium flux FluoZin-2 fluorescence; B-score of Tl+ flux slope (higher = more flux/activation; lower = inhibition) at 10 µM; 190,000 tested, 2.2% active;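 active means thallium flux slope and its plate-corrected score both differing from the plate sample mean at a set confidence after two filtering rounds, in either direction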;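 further: slope of fluorescence scaled to starting intensity during 10 to 20 s after thallium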
Lmaj promast = reduces viability of Leishmania major promastigotes; inhibition, % at 10 µM; 200,000 tested, 9% active; resazurin fluorescence viability; AID 1063; in the data active means inhibition above about 50%;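 further: promastigotes grown with compound for 44 hours at 28 °C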
WT yeast gro inh = growth inhibition of WT yeast, mitochondrial fusion screen | mitochondrial fusion phenotypic screen, WT strain | inhibition, % at 10 µM | 190,000 tested, 2.1% active; in the data active means inhibition above about 58%; tested in S. cerevisiae
Diaph inh CS = inhibits diaphorase or chemically oxidizes, flagging diaphorase assay artifacts; diaphorase resazurin-to-resorufin fluorescence, NADH, 16 min; bacterial (C. kluyveri) enzyme, not human; AID 1217; 190,000 tested, 0.69% active; inhibition, % at 20 µM;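 active means primary screen inhibition at 20 µM above a set limit, cut at about 50% in these data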;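 further: plate controls were DMSO with full reaction for no effect and wells lacking NADH for full effect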
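Detection: fluorescence of resorufin formed from resazurin, Ex 544/Em 590 nm; test system: Clostridium kluyveri diaphorase enzyme; amount: 0.14 U/mL diaphorase, enzyme working solution; times: 16-min room-temperature incubation before reading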
The depositor's hits bear a star; i = inactive; x = no result given. This is a sample that favours compounds with a hit; in the whole collection about 12% have one here.

SMILES	ROMK mod	Diaphorase act	Cl transport mod	Lmaj promast	WT yeast gro inh	Diaph inh CS
O=C1c2ccccc2-c2onc3ccc(NCc4ccco4)c1c23	x	0.6	i	-2.4	65.8*	41.8
CCCN(CCC)CCNC(=O)C1c2ccccc2C(=O)N(CCOC)C1c1ccc(F)cc1 (configuration not stated)	-0.944	0.9	-1.23	-2.9	-3.8	5.6
CCN(CC)c1ccc(/C=N/N(c2ccccc2)c2ccccc2)c(O)c1	x	0.8	0.651	-7.9	27.0	18.2
CC(C)c1cc(O)c(-c2ccccc2)c(=O)n1-c1ccc(Cl)cc1	x	x	0.841	x	x	x
NS(=O)(=O)c1cccc(NC(=O)CN2CCN(Cc3ccc4c(c3)OCO4)CC2)c1	x	0.9	-0.608	53.0*	-12.6	9.6
CN(CC(O)COc1ccc(OCC(O)CN(C)C2CCCCC2)cc1)C1CCCCC1 (configuration not stated)	0.801	0.9	x	63.1*	2.6	7.0
COc1ccc(-c2cc(C(=O)Nc3ccccc3N3CCOCC3)c3ccccc3n2)cc1OC	0.591	0.7	-0.206	64.5*	17.8	25.3
CCCCCCOc1ccc(N2C(=O)CC(N3CCN(CCN=CC4C(=O)CC(C)(C)CC4=O)CC3)C2=O)cc1 (configuration not stated)	-1.43	0.8	-1.12	0.8	0.4	19.1
COc1ccc(CN2CCN(CC=C(C)C)C(CCO)C2)cc1Cn1cncn1 (configuration not stated)	0.705	0.8	-0.368	-2.2	8.8	24.1
OC1(c2ccccc2)CCN(Cc2ccccc2)CC1	-0.566	0.9	-0.306	82.9*	15.2	5.3
O=C(/C=C/Nc1ccccc1Oc1ccccc1)c1ccco1	-0.872	0.8	0.00595	77.3*	55.5	16.9
COc1ccc(-c2nc3c(n2O)CCCC3=O)cc1OC	0.457	0.9	x	9.0	60.2*	14.3
O=C(COc1ccccc1[N+](=O)[O-])N1CCN(S(=O)(=O)c2ccccc2)CC1	-0.129	0.9	0.746	0.7	-7.2	9.2
CCNS(=O)(=O)c1ccc(OC)c(C(=O)NC2CCCCC2)c1	1.73	1	1.47	3.7	-5.2	4.3
CC(C)(O)C#Cc1ccc(CN2CCN(CCc3ccccc3)C(CCO)C2)s1 (configuration not stated)	0.0778	1.1	1.42	80.0*	5.9	-7.5
COc1ccccc1NC(=O)c1cc2n(n1)C(C(F)(F)F)CC(c1ccc3c(c1)OCO3)N2 (configuration not stated)	0.564	0.7	0.0313	61.7*	3.6	30.1
O=C(NCc1ccc2c(c1)OCO2)c1ccc(CN2CCc3ccccc3C2)cc1	x	1	-1.59	32.5	4.4	0.5
O=C(CSc1nnc(Cc2cccs2)n1Cc1ccco1)Nc1ccc(Cl)cc1Cl	-2.86	0.7	x	3.8	21.3	31.7
c1ccc(-c2nnc3ccc(N4CCC5(CC4)OCCO5)nn23)cc1	-0.552	0.8	x	5.7	40.0	24.2
Cc1cccc(OCCOCCN2CCOCC2)c1C	x	0.9	x	87.7*	-6.3	5.2
COc1ccccc1NC(=O)CCC(=O)OCc1cccc([N+](=O)[O-])c1	-0.289	0.8	0.252	-5.4	-11.5	16.0
Nc1nnn(CC(=O)N/N=C/c2cn[nH]c2-c2ccccc2)n1	0.461	x	0.352	x	x	x
N#Cc1cc2c(nc1SCC(=O)Nc1sc3c(c1C#N)CCC3)CCCC2	x	1	0.25	55.4*	2.8	-2.6
CCOC(=O)c1cnc2ccc(OCC)cc2c1N1CCN(c2ccccc2)CC1	x	0.8	2.02	34.7	73.8*	19.3
O=c1c(Cl)c(N2CCN(S(=O)(=O)c3ccccc3)CC2)cnn1-c1ccccc1	1.12	1	-0.431	-1.6	-11.2	0.6
SMILES	ROMK mod	Diaphorase act	Cl transport mod	Lmaj promast	WT yeast gro inh	Diaph inh CS
CN1CCN(c2ccc(C(=O)c3ccc(F)cc3)cc2)CC1	x	0.9	0.0555	67.9*	-14.2	10.1
COc1ccc(C(=O)Cn2c(C(=O)/C=C/c3ccccc3)nc3ccccc32)cc1	0.529	1	0.00912	88.7*	14.1	0.3
Cn1c(=Nc2ccc(N3CCOCC3)cc2)ccc2ccccc21	x	0.9	-0.0635	12.3	7.1	14.7
O=C(Nc1cc(F)cc(F)c1)c1ccc(NCCc2ccccc2)c([N+](=O)[O-])c1	-0.521	1	-0.456	-7.1	-4.8	0.0
Cc1ccnc(NS(=O)(=O)c2ccc(NC(=O)CSc3nc(-c4ccccc4)cc(=O)[nH]3)cc2)n1	-0.267	0.8	0.0829	93.7*	-9.8	19.6
C(=N\Nc1nc(N2CCCC2)nc(N2CCCC2)n1)/c1ccccc1OCc1ccccc1	-1.71	0.8	0.0342	3.5	5.4	16.3
CCC(=O)c1ccc(OCC(O)CN2CCN(c3ccc(F)cc3)CC2)cc1 (configuration not stated)	-0.28	0.9	x	-4.4	8.0	14.0
Cc1ccc(C)c(C(=O)N(Cc2nc(-c3ccc(Cl)cc3)no2)C(C)C)c1	x	0.8	0.11	3.1	69.9*	15.8
c1ccc(Nc2nc(NCC3CCCO3)c3ccccc3n2)cc1 (configuration not stated)	-1.74	1	-0.124	98.5*	32.2	-1.4
Cc1ccc(S(=O)(=O)N2CCN(C(=O)CCC(=O)N3CCc4ccccc43)CC2)cc1	x	0.9	x	x	10.7	9.4
O=C(c1ccc([N+](=O)[O-])o1)N1CCOCC1	0.515	1	0.154	47.4	-5.3	2.4
N#Cc1c(N2CCCCC2)nc(N)c2c(N)nc3c(c12)CC(c1ccccc1)O3 (configuration not stated)	x	0.6	x	39.9	13.7	40.4
CCOC(=O)c1cc(-c2csc(N/N=C/c3ccccc3Cl)n2)on1	x	x	0.619	x	x	x
CCCN(CCC)CCCNc1ccc(C(=O)Nc2cccc(OC)c2)cc1[N+](=O)[O-]	-1.72	0.9	0.89	97.5*	2.6	12.9
COc1ccccc1OCC(O)Cn1c(=N)n(CCN2CCCCC2)c2ccccc21 (configuration not stated)	x	1	-0.213	64.9*	9.5	-1.8
COC(=O)c1ccc(CNC(=O)/C=C/c2cc([N+](=O)[O-])ccc2OC(F)F)cc1	1.66	1	-0.00908	-0.6	20.8	-0.2
COc1ccc(-n2nnnc2SCC(=O)Nc2ccccc2N2CCOCC2)cc1OC	x	0.9	-0.108	92.7*	3.4	11.5
CN(C)C(CNC(=O)/C=C/c1cccc(Cl)c1)c1ccccc1 (configuration not stated)	1.32	0.9	-0.0283	75.4*	-0.4	12.9
COc1cc(/C=N/NC(=O)c2ccc(CN3C(=O)c4cccc5cccc3c45)cc2)cc(OC)c1O	x	x	-0.678	x	x	x
